According to ChEMBL document CHEMBL3860044, “The Rational Design, Synthesis, and Antimicrobial Properties of Thiophene Derivatives That Inhibit Bacterial Histidine Kinases” (J Med Chem, 2016):
≈ marks a conversion by molar mass, not a printed value. Calls of active or inactive are those of the source. No cut-off for these calls is given here.

Legend:
Staphylococcus aureus [1] = test: Inhibition of histidine kinase in methicillin-resistant Staphylococcus aureus isolate C1BP13 assessed as adjuvant activity for restoration of penicillin G induced bactericidal activity by measuring penicillin G MBC at 50 ug/ml by broth microdilution method (reference value: >8 ug/ml)
In short: (§1)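 Clinical resistant isolates and quality control strains (S. aureus ATCC 29213, E. coli ATCC 25922) are tested by EUCAST broth microdilution with a 10⁶ bacteria/mL inoculum, in triplicate, with or without a fixed adjuvant concentration. For MBC, the MIC dilution and at least two more concentrated dilutions are plated and CFU/mL counted.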

Streptococcus agalactiae = test: Antimicrobial activity against Streptococcus agalactiae COH1 GBS after 20 hrs by two fold serial broth dilution method; format: functional
In short: (§2)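 2-fold serial broth dilution per CLSI in LB, BHI or THB; inoculum (3–7) × 10⁵ cfu/mL; compound 0.5 to 128 µg/mL; 20 h at 37 °C. MIC taken as lowest concentration with no visible growth. For MBC (>99.99% kill), 10 µL from wells without growth spotted on agar; read next day as spots with fewer than 5 colonies.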

Staphylococcus aureus [2] = test: Bactericidal activity against methicillin-resistant Staphylococcus aureus USA300 TCH1516 at 50 ug/ml upto 9 hrs; format: functional; conditions: USA300_TCH1516
In short: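 Culture inoculated at OD600 0.05 and grown until OD600 reaches 0.5–0.6, when additives are added; chloramphenicol and vancomycin serve as controls. OD600 is followed before and after addition for several hours. For S. aureus the assay uses fewer time points and a smaller volume.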

Enterococcus faecalis [3] = test: Antimicrobial activity against Enterococcus faecalis V583 after 20 hrs by two fold serial broth dilution method; format: functional; conditions: V583, 20 h; in short: as §2
Escherichia coli [4] = test: (§3) Inhibition of histidine kinase in ofloxacin-resistant Escherichia coli isolate G02 assessed as adjuvant activity for restoration of ofloxacin induced antibacterial activity by measuring ofloxacin MIC at 50 ug/ml by broth microdilution method (reference value: >16 ug/ml); in short: as §1
[5] = Antimicrobial activity against Salmonella enterica 14028S after 20 hrs by two fold serial broth dilution method; format: functional
In short: (§4)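 Two-fold serial broth dilution per CLSI in LB, BHI or THB broth, (3–7) × 10⁵ cfu/mL per well, compound 0.5 to 128 µg/mL, 20 h at 37 °C. MIC is the lowest concentration with no growth. For MBC (>99.99% kill), 10 µL from wells without growth are spotted on agar and read the next day as spots with fewer than 5 colonies.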

Escherichia coli [6] = test: as §3, with “cephalosporin-resistant” for “ofloxacin-resistant”, “ARS 108 harboring extended spectrum beta lactamase” for “G02”, “cefotaxime” for “ofloxacin”; in short: as §1
Staphylococcus aureus [7] = test: Bactericidal activity against methicillin-resistant Staphylococcus aureus USA300 TCH1516 after 20 hrs by two fold serial broth dilution method; format: functional, USA300_TCH1516; in short: as §4
Staphylococcus aureus [8] = test: Antimicrobial activity against methicillin-resistant Staphylococcus aureus USA300 TCH1516 at 100 ug after 20 hrs by disk diffusion assay; format: functional; conditions: USA300_TCH1516
Escherichia coli [9] = test: as §3, with “amoxicillin-resistant” for “ofloxacin-resistant”, “G28 harboring beta-lactamase” for “G02”, “amoxicillin” for “ofloxacin”; in short: as §1
[10] = Inhibition of Bacillus subtilis JH642 Hexa-his-tagged ResE cytoplasmic domain (203 to 589 residues) autophosphorylation expressed in Escherichia coli BL21(DE3) preincubated for 5 mins followed by [gamma-32P] ATP addition measured after 8 to 60 mins by SDS-PAGE based phosphor imaging method; parameters: species or system Bacillus subtilis subsp. subtilis str. JH642
In short: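 His6-ResE purified by Ni-NTA after IPTG induction (1 mM, 16 °C). For IC50: 0.5 µM kinase in Epps pH 8.5, MgCl2, EDTA, glycerol buffer; compound 0–800 µM (two-fold steps), DMSO held constant, 5 min before ATP at 2.5 µM final, cold:hot ratio 1:10. Stopped with SDS loading buffer after 8 min; SDS-PAGE, phosphorimaging, densitometry.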

[11] = Inhibition of Enterococcus faecalis Hexa-his-tagged IreK autophosphorylation expressed in Escherichia coli BL21(DE3) preincubated for 5 mins followed by [gamma-32P] ATP addition measured after 15 mins by SDS-PAGE based phosphor imaging method
In short: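 His6-IreK expressed in E. coli BL21(DE3) with IPTG at 16 °C and purified by Ni-NTA. Autophosphorylation run as for the histidine kinases: 0.5 µM kinase, 2.5 µM ATP with [γ-32P]ATP, compound 0–800 µM added before ATP.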

Listeria monocytogenes = test: Bactericidal against Listeria monocytogenes 10403S after 20 hrs by two fold serial broth dilution method; format: functional; in short: as §2
Staphylococcus aureus [12] = test: Inhibition of histidine kinase in methicillin-resistant Staphylococcus aureus isolate C1BP13 assessed as adjuvant activity for restoration of cloxacillin induced bactericidal activity by measuring cloxacillin MBC at 50 ug/ml by broth microdilution method (reference value: >8 ug/ml); in short: as §1
Enterococcus faecalis [13] = test: Bactericidal activity against Enterococcus faecalis V583 after 20 hrs by two fold serial broth dilution method; format: functional; in short: as §2
[14] = system: Bacillus subtilis subsp. subtilis str. JH642; test: Bactericidal activity against Bacillus subtilis JH642 assessed as bacterial cell lysis at 50 ug/ml upto 9 hrs; format: functional
In short: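 B. subtilis JH642 grown overnight in LB, diluted into 20 mL LB at OD600 0.05, grown at 37 °C. Compound added at OD600 0.5–0.6. OD600 followed before and after addition over several hours. Vancomycin served as bactericidal control and chloramphenicol as bacteriostatic control.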

[15] = Inhibition of Escherichia coli DNA gyrase supercoiling activity using relaxed pUC19 DNA as substrate after 30 mins by agarose gel electrophoresis
In short: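 E. coli gyrase (1 U) with 75 ng relaxed pUC19 in kit buffer with 2% DMSO. Compound at 6.25–800 µM final, ciprofloxacin as control. Incubated 30 min at 37 °C, stopped with loading dye, supercoiling read by agarose gel electrophoresis.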

Escherichia coli [16] = test: Inhibition of histidine kinase in amoxicillin-resistant Escherichia coli isolate G28 harboring beta-lactamase assessed as adjuvant activity for restoration of cefotaxime induced antibacterial activity by measuring cefotaxime MIC at 50 ug/ml by broth microdilution method (reference value: >16 ug/ml); in short: as §1
Staphylococcus aureus [17] = test: Inhibition of histidine kinase in methicillin-resistant Staphylococcus aureus isolate C1BP13 assessed as adjuvant activity for restoration of penicillin G induced antibacterial activity by measuring penicillin G MIC at 50 ug/ml by broth microdilution method (reference value: >8 ug/ml); in short: as §1
Escherichia coli [18] = test: Antimicrobial activity against Escherichia coli MG1655 after 20 hrs by two fold serial broth dilution method; format: functional; conditions: K-12 substr. MG1655, 20 h; in short: as §4
Escherichia coli [19] = test: Inhibition of histidine kinase in cephalosporin-resistant/ESBL producing Escherichia coli isolate ARS 108 assessed as adjuvant activity for restoration of amoxicillin induced bactericidal activity by measuring amoxicillin MBC at 50 ug/ml by broth microdilution method (reference value: >16 ug/ml); in short: as §1

For O=[N+]([O-])c1ccc(-c2ccccc2O)s1, the MBC (Staphylococcus aureus [1]) was 4 µg/mL, the MIC (Streptococcus agalactiae) was 16 µg/mL (≈ 72.3 µM) and the Activity (Staphylococcus aureus [2]) was “Active”. It also gave an MIC (Enterococcus faecalis [3]) of 32 µg/mL (≈ 145 µM), an MIC (Escherichia coli [4]) of under 0.015 µg/mL and an MIC [5] of 32 µg/mL (≈ 145 µM). For the same compound, the MIC (Escherichia coli [6]) was 0.03 µg/mL, the MBC99.99 (Staphylococcus aureus [7]) was 32 µg/mL (≈ 145 µM) and the Activity (Staphylococcus aureus [8]) was “Active”. The MIC (Escherichia coli [9]) was 0.03 µg/mL, the IC50 [10] was 124 µM and the IC50 [11] was over 800 µM. For the same compound, the MBC99.99 (Listeria monocytogenes) was over 64 µg/mL, the MBC (Staphylococcus aureus [12]) was over 8 µg/mL and the MBC99.99 (Enterococcus faecalis [13]) was over 64 µg/mL. The Activity [14] was “Active”, the IC50 [15] was at least 400 µM and the MIC (Escherichia coli [16]) was 0.03 µg/mL. The MIC (Staphylococcus aureus [17]) was under 0.015 µg/mL, the MIC (Escherichia coli [18]) was 32 µg/mL (≈ 145 µM) and the MBC (Escherichia coli [19]) was over 16 µg/mL.
